# Non-standard residues stand in square brackets, D forms with d. Residues, ends and D or L forms follow the SMILES beside them. *: point of attachment. NMeNle = CCCC[C@H](NC)C(=O)O; Boc = CC(C)(C)OC(=O)*
# Tests used:
# [1] = molecular target: T1, Cholecystokinin receptor type A (Cavia porcellus, UniProt Q63931); assay: Inhibition of [3H]pCCK-8 binding to Cholecystokinin type A receptor of Guinea pig pancreatic membranes
# T1 sequence (Q63931 whole entry): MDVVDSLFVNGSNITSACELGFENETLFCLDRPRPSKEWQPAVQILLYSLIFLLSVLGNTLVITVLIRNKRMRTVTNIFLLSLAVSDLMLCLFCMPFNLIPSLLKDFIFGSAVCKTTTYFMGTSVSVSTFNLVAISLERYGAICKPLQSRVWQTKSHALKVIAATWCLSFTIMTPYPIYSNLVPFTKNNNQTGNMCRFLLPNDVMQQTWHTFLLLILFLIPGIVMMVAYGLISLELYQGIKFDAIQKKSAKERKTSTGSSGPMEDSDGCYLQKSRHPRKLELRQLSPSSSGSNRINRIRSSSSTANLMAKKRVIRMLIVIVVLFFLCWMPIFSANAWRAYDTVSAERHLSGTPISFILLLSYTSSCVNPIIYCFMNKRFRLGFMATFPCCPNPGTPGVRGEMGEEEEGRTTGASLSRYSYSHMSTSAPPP
# How it was run: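 Guinea pig pancreatic membranes (0.2 mg protein/tube) incubated with 0.1 nM [3H]pCCK8 and varying competitor for 120 min at 25 °C. Buffer: 10 mM Pipes-HCl pH 6.5, 30 mM MgCl2, 0.2 mg/mL bacitracin, 0.2 mg/mL soybean trypsin inhibitor. Filtration read-out; Ki by Cheng–Prusoff; three experiments in triplicate, mean ± SEM.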
# [2] = molecular target: T2, Gastrin/cholecystokinin type B receptor (Rattus norvegicus, UniProt P30553); assay: Affinity to inhibit [3H]pCCK-8 specific binding on rat brain Cholecystokinin type B receptor expressed in CHO cells; assay type: cell-based
# T2 sequence (P30553 whole entry): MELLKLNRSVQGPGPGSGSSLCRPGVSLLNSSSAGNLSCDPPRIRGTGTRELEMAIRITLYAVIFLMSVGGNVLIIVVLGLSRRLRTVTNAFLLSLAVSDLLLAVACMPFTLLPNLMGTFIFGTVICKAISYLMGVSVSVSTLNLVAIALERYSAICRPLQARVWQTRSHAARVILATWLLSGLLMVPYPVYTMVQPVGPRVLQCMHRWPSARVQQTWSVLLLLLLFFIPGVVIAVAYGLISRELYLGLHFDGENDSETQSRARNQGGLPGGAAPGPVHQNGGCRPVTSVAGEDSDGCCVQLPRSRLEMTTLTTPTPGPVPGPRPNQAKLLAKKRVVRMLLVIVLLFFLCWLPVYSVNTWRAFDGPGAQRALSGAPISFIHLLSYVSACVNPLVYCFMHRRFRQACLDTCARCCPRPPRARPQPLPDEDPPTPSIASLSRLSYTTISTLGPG
# [3] = molecular target: T2, Gastrin/cholecystokinin type B receptor; assay: Effective concentration for the stimulation of Inositol Phosphate accumulation in CHO cells expressing wild-type Cholecystokinin type B receptor; assay type: functional, cell-based
# [4] = molecular target: T3, Gastrin/cholecystokinin type B receptor (Rattus norvegicus) (UniProt P30553); assay: Compound was tested for its ability to stimulate the CCK-B/gastrin receptor by measuring gastric acid output in the anesthetized perfused rat stomach; assay type: functional, tissue-based
# T3 sequence (whole entry): T2 sequence (P30553 whole entry)
# How it was run: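 Male Sprague–Dawley rats (300 ± 25 g), fasted 18 h with water available, anesthetized with intramuscular urethane (0.6–0.7 mL of 25% solution per 100 g). Compounds in saline given iv by continuous infusion. Gastric secretion collected every 15 min and H+ titrated with 0.01 N NaOH to pH 7. Output expressed as % of baseline; ED50 estimated from dose-response curves.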
Structure (SMILES),Ki [1] [nM],Ki ([2]; cho) [nM],other results
CSCC[C@H](NC(=O)[C@@H](N)Cc1c[nH]c2ccccc12)C(=O)N[C@@H](CC(=O)O)C(=O)N[C@@H](Cc1ccccc1)C(N)=O [TETRAGASTRIN],36100,,
C[C@]1(Cc2c[nH]c3ccccc23)NC(=O)CC(=O)NCCCC[C@@H](C(=O)N[C@@H](CC(=O)O)C(=O)N[C@@H](Cc2ccccc2)C(N)=O)NC1=O,2290,,
C[C@]1(Cc2c[nH]c3ccccc23)NC(=O)CCCCCC[C@@H](C(=O)N[C@@H](CC(=O)O)C(=O)N[C@@H](Cc2ccccc2)C(N)=O)NC1=O,2880,142,
C[C@]1(Cc2c[nH]c3ccccc23)NC(=O)CCCCCCCC[C@@H](C(=O)N[C@@H](CC(=O)O)C(=O)N[C@@H](Cc2ccccc2)C(N)=O)NC1=O,2470,23,EC50 ([3]; cho): 4 nM
C[C@]1(Cc2c[nH]c3ccccc23)NC(=O)CCCCSSCC[C@@H](C(=O)N[C@@H](CC(=O)O)C(=O)N[C@@H](Cc2ccccc2)C(N)=O)NC1=O,271,80,EC50 ([3]; cho): 7 nM
C[C@]1(Cc2c[nH]c3ccccc23)NC(=O)CCCCSSCC[C@H](C(=O)N[C@@H](CC(=O)O)C(=O)N[C@@H](Cc2ccccc2)C(N)=O)NC1=O,,,ED50 [4]: 52 nM/h/kg
CCCC[C@@H](C(=O)N[C@@H](CC(=O)O)C(=O)N[C@@H](Cc1ccccc1)C(N)=O)N(C)C(=O)[C@H](Cc1c[nH]c2ccccc12)NC(=O)OC(C)(C)C (Boc-W[NMeNle]DF-NH2),> 5000,,Ki [2]: 8.7 nM; EC50 [3]: 1.5 nM
C[C@]1(Cc2c[nH]c3ccccc23)NC(=O)CCCCCCC[C@@H](C(=O)N[C@@H](CC(=O)O)C(=O)N[C@@H](Cc2ccccc2)C(N)=O)NC1=O,> 10000,,
C[C@]1(Cc2c[nH]c3ccccc23)NC(=O)CCCCCCC[C@H](C(=O)N[C@@H](CC(=O)O)C(=O)N[C@@H](Cc2ccccc2)C(N)=O)NC1=O,2210,,ED50 [4]: 7.6 nM/h/kg
